Legend:
P2Y purinoceptor 12 = P2Y purinoceptor 12 (Homo sapiens, UniProt Q9H244); assay: Displacement of [3H]-2-methyl-thio-adenosine 5'-diphosphate from human recombinant P2Y12 expressed in CHO cell membranes by scintillation counting method
Procedure, shortened: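 CHO cells expressing recombinant P2Y₁₂ receptors, incubated with tritium-labeled 2-methyl-thio-adenosine 5'-diphosphate plus test compound; IC₅₀ from displacement curves, each point in triplicate; reference compound run with every compound set, and set re-analyzed if its IC₅₀ fell outside pre-set 95% confidence interval.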

[1] = Solubility in neutral pH; type: physicochemical
[2] = Solubility in basic pH; type: physicochemical
Cytochrome P450 3A4 [3] = molecular target: T1, Cytochrome P450 3A4 (Homo sapiens, UniProt P08684); assay: Inhibition of CYP3A4 in human liver microsomes assessed as reduction in midazolam 1'-hydroxylation; type: ADME
Cytochrome P450 3A4 [4] = molecular target: T1, Cytochrome P450 3A4; assay: Inhibition of CYP3A4 in human liver microsomes assessed as reduction in testosterone 6beta-hydroxylation; type: ADME
Cytochrome P450 2D6 = Cytochrome P450 2D6 (Homo sapiens, UniProt P10635); assay: Inhibition of CYP2D6 in human liver microsomes assessed as reduction in dextromethorphan-O demethylation; type: ADME
Cytochrome P450 2C9 = Cytochrome P450 2C9 (Homo sapiens, UniProt P11712); assay: Inhibition of CYP2C9 in human liver microsomes assessed as reduction in diclofenac 4'-hydroxylation; type: ADME
Liver microsome [5] = assay: Metabolic stability assay in human liver microsomes assessed as parent drug disappearance at 1 uM after 20 mins by HPLC and mass spectrometry method; type: ADME
Liver microsome [6] = assay: Metabolic stability assay in rat liver microsomes assessed as parent drug disappearance at 1 uM after 20 mins by HPLC and mass spectrometry method; type: ADME
[7] = molecular target: Voltage-gated inwardly rectifying potassium channel KCNH2 (Homo sapiens, UniProt Q12809); assay: Inhibition of human ERG expressed in HEK cells by patch-clamp assay; type: cell-based; conditions: hek293
Platelet [8] = assay: Inhibition of ADP-induced platelet aggregation in human platelet rich plasma assessed as remaining activity at 500 nM by in-vitro light transmission aggregometry assay; type: functional
Procedure, shortened: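 Light transmission aggregometry in human platelet-rich plasma; compound incubated, aggregation triggered with 3 µM ADP; remaining activity (RA) recorded at a single compound level (1000, 500 or 100 nM).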

Platelet [9] = assay: Inhibition of ADP-induced platelet aggregation in human platelet rich plasma by in-vitro light transmission aggregometry assay; type: functional; conditions: Homo sapiens, Platelet, Plasma
Procedure, shortened: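 Human platelet-rich plasma incubated with compound, aggregation induced by 3 µM ADP and read by light transmission aggregometry; IC₅₀ derived from concentration–response curve.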

[10] = Potency shift, ratio of IC50 for inhibition of ADP-induced platelet aggregation in human platelet rich plasma to IC50 for displacement of [3H]-2-methyl-thio-adenosine 5'-diphosphate from human recombinant P2Y12 expressed in CHO cell membranes

Sequence of Voltage-gated inwardly rectifying potassium channel KCNH2 (Q12809 whole entry): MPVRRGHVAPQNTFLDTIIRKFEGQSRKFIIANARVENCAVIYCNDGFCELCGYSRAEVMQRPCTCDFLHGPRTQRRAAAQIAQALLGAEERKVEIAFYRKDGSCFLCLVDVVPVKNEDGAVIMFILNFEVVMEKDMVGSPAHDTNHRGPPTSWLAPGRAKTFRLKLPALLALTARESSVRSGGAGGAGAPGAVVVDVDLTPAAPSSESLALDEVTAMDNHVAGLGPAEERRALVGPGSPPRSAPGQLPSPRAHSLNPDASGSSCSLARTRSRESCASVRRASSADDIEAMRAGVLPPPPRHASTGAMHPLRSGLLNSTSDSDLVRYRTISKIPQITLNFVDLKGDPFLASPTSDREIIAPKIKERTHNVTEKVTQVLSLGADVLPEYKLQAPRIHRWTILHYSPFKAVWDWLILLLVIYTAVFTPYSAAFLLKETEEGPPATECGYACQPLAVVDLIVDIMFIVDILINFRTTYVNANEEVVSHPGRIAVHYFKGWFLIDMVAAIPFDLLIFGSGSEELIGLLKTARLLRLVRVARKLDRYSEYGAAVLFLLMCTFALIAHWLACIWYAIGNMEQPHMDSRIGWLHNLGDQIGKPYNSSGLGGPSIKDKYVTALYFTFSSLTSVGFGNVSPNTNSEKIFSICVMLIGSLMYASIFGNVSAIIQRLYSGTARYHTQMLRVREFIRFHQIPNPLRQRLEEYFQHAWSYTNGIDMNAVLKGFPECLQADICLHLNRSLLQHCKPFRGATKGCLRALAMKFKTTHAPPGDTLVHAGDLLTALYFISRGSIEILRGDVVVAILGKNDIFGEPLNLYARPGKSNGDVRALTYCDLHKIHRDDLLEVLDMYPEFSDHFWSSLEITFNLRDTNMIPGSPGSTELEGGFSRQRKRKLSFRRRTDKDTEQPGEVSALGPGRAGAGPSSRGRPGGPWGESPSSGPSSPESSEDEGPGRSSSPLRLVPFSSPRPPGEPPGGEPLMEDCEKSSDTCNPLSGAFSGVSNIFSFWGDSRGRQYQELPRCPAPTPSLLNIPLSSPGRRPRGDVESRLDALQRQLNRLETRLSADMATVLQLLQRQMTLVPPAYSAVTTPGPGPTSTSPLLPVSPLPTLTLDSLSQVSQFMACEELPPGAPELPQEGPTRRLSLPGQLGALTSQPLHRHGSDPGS
Sequence of Cytochrome P450 2D6 (P10635 whole entry): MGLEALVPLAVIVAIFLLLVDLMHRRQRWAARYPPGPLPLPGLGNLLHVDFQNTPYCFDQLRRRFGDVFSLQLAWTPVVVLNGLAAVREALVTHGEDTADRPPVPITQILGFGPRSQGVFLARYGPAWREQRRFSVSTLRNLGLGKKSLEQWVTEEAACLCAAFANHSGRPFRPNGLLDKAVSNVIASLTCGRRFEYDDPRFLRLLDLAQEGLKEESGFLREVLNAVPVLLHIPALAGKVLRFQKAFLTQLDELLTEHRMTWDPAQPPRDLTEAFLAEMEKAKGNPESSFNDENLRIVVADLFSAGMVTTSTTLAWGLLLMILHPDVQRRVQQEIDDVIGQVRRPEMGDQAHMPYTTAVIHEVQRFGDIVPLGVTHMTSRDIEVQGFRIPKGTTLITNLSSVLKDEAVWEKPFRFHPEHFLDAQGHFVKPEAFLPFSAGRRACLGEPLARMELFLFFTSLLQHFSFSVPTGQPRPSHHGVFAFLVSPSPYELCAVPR
Sequence of Cytochrome P450 2C9 (P11712 whole entry): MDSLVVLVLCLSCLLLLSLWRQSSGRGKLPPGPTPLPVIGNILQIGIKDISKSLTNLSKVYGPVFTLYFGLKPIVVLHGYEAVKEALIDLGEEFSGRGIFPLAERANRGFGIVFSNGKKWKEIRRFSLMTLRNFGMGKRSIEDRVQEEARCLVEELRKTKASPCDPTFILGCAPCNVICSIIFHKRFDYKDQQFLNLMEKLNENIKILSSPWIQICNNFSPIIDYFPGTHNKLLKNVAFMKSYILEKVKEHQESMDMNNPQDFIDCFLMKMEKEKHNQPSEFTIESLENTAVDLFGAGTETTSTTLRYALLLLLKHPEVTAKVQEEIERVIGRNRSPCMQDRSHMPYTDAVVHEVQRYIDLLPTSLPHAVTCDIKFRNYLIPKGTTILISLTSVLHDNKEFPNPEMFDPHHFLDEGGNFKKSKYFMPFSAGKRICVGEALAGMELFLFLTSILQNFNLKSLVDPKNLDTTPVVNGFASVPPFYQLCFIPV
T1 sequence (P08684 whole entry): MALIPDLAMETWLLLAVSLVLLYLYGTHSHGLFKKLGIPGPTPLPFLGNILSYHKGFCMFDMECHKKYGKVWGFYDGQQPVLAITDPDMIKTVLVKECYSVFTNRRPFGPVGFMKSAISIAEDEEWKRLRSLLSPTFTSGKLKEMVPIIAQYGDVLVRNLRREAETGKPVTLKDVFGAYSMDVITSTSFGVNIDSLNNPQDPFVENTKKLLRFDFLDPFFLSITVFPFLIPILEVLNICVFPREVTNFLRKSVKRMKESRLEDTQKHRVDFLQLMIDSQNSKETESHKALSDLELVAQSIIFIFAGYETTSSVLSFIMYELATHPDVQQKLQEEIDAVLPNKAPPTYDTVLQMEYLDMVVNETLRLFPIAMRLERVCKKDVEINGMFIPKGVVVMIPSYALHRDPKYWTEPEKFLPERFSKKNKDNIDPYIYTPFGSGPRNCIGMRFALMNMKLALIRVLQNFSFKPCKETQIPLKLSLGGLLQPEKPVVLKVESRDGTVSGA
Sequence of P2Y purinoceptor 12 (Q9H244 whole entry): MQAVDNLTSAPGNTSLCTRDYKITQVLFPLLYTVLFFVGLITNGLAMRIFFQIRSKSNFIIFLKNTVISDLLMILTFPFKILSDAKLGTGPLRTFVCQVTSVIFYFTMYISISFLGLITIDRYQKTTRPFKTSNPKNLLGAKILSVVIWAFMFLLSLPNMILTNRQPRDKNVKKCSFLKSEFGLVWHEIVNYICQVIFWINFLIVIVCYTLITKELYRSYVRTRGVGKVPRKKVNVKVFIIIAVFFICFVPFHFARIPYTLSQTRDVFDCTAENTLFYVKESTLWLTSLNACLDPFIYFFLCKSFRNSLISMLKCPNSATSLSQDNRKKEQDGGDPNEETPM

Compound	IC50 (P2Y purinoceptor 12) [nM]	solubility [1]	solubility [2]	inhibition (INH) (Cytochrome P450 3A4 [3])	inhibition (INH) (Cytochrome P450 3A4 [4])	inhibition (INH) (Cytochrome P450 2D6)	inhibition (INH) (Cytochrome P450 2C9)	Stability (Liver microsome [5])	Stability (Liver microsome [6])	inhibition (INH) [7]	Activity (Platelet [8]) [%]	IC50 (Platelet [9]) [nM]	Ratio IC50 [10]
CCOC(=O)N1CCN(C(=O)[C@H](CCC(=O)O)NC(=O)c2cc(NCCN(C)C)nc(-c3ccccc3)n2)CC1	2780	soluble	soluble	Not Active	Not Active	Not Active	Not Active	Stable	Stable	Not Active	–	–	–
CCOC(=O)N1CCN(C(=O)[C@H](CCC(=O)O)NC(=O)c2cc(N3CCCCC3)nc(-c3ccccc3)n2)CC1	201	soluble	soluble	Not Active	Not Active	Not Active	Not Active	Stable	Stable	Not Active	30	–	–
CCOC(=O)N1CCN(C(=O)[C@H](CCC(=O)O)NC(=O)c2cc(-c3ccc(OC)cc3)nc(-c3ccccc3)n2)CC1	31	soluble	soluble	Not Active	Not Active	Not Active	Not Active	Stable	Stable	Not Active	30	523	17
CCOC(=O)N1CCN(C(=O)[C@H](CCC(=O)O)NC(=O)c2cc(CN3CCOCC3)nc(-c3ccccc3)n2)CC1	428	soluble	soluble	Not Active	Not Active	Not Active	Not Active	Stable	Stable	Not Active	–	–	–
CCCCOC(=O)N1CCN(C(=O)[C@H](CCC(=O)O)NC(=O)c2cc([C@H]3C[C@H]3COC)nc(-c3ccccc3)n2)CC1 (racemic)	9	soluble	soluble	Not Active	Not Active	Not Active	Not Active	Stable	Stable	Not Active	–	287	32
CCOC(=O)N1CCN(C(=O)[C@H](CCC(=O)O)NC(=O)c2cc(NS(=O)(=O)c3ccccc3)nc(-c3ccccc3)n2)CC1	266	soluble	soluble	Not Active	Not Active	Not Active	Not Active	Stable	Stable	Not Active	–	–	–
CCCCOC(=O)N1CCN(C(=O)[C@H](CCC(=O)O)NC(=O)c2cc([C@H]3C[C@@H]3COC)nc(-c3ccccc3)n2)CC1 (racemic)	3	soluble	soluble	Not Active	Not Active	Not Active	Not Active	Stable	Stable	Not Active	–	21	7
CCOC(=O)N1CCN(C(=O)[C@H](CCC(=O)O)NC(=O)c2cc(NCCCO)nc(-c3ccccc3)n2)CC1	279	soluble	soluble	Not Active	Not Active	Not Active	Not Active	Stable	Stable	Not Active	30	–	–
CCOC(=O)N1CCN(C(=O)[C@H](CCC(=O)O)NC(=O)c2cc(NC(C)C)nc(-c3ccccc3)n2)CC1	95.5	soluble	soluble	Not Active	Not Active	Not Active	Not Active	Stable	Stable	Not Active	–	724	7.6
CCOC(=O)N1CCN(C(=O)[C@H](CCC(=O)O)NC(=O)c2cc(CN3CCCCC3)nc(-c3ccccc3)n2)CC1	533	soluble	soluble	Not Active	Not Active	Not Active	Not Active	Stable	Stable	Not Active	–	–	–
CCOC(=O)N1CCN(C(=O)[C@H](CCC(=O)O)NC(=O)c2cc(-n3cc(C)cn3)nc(-c3ccccc3)n2)CC1	27	soluble	soluble	Not Active	Not Active	Not Active	Not Active	Stable	Stable	Not Active	30	318	12
CCOC(=O)N1CCN(C(=O)[C@H](CCC(=O)O)NC(=O)c2cc(N3CCCCC3CN(C)C)nc(-c3ccccc3)n2)CC1 (stereo partly specified)	291	soluble	soluble	Not Active	Not Active	Not Active	Not Active	Stable	Stable	Not Active	30	–	–
CCOC(=O)N1CCN(C(=O)[C@H](CCC(=O)O)NC(=O)c2cc(NCCN3CCOCC3)nc(-c3ccccc3)n2)CC1	257	soluble	soluble	Not Active	Not Active	Not Active	Not Active	Stable	Stable	Not Active	30	–	–
CCOC(=O)N1CCN(C(=O)[C@H](CCC(=O)O)NC(=O)c2cc(N[C@H]3CC[C@H](O)CC3)nc(-c3ccccc3)n2)CC1	–	soluble	soluble	Not Active	Not Active	Not Active	Not Active	Stable	Stable	Not Active	30	–	–

From ChEMBL document CHEMBL3351863, “Optimization of 2-phenyl-pyrimidine-4-carboxamides towards potent, orally bioavailable and selective P2Y(12) antagonists for inhibition of platelet aggregation” (Bioorg Med Chem Lett, 2014)
